Results on 48 sequences are retold here after the EternaBench riboswitch data.

What is called apparent Kd is the concentration giving half-maximal binding under the conditions of the assay.

The series relates to MS2 coat protein. Description: apparent Kd, MS2 coat protein; higher = weaker binding; RNA-MaP array; FMN 200 µM where present. In short, it runs like this:
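The apparent Kd is the median of filtered binding-curve fits, one per cluster, to green signal normalised to red-channel RNA signal and control-cluster median Fmax. The clusters were on Illumina sequencing chips, and stalled E. coli RNA polymerase had transcribed the designs on them. Titration used SNAP-549-labelled MS2 coat protein from 0.7 or 1.5 nM, doubling to 3 µM, without and then with constant ligand, in 100 mM Tris-HCl pH 7.5, 80 mM KCl, 4 mM MgCl2, BSA, DTT, yeast tRNA and Tween-20.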

Where [1] appears, read: designed as: ON switch for flavin mononucleotide, no ligand.
Setting [2] is: ligand present: flavin mononucleotide, designed as: ON switch for flavin mononucleotide.
[3] abbreviates: designed as: OFF switch for flavin mononucleotide, no ligand.
Where [4] appears, read: ligand present: flavin mononucleotide, designed as: OFF switch for flavin mononucleotide.

Take “AAUUAGGUCACAGGAUAUACAUCAUCCAUAGAUGUAGAAGGGUGUCAAAAUAAUAUCUGACAUGAGGAUCACCCAUGUUUCCAC”: the “apparent Kd” value reads like this: under setting [1], 19.5 nM; under setting [2], 8.97 nM.

Turning to “CCGAUGUAAGGAUAUCGUGCAAGUUUCAAAAGAGGCUUGUGCGAGAAGGUACAUGAGGAUCACCCAUGUAGGUU”, the “apparent Kd” value was 95.4 nM under setting [3] and 345 nM under setting [4].

Consider “UGAUAGGACAGAGGAUAUACGAAAGGCGAUCCAUACAUGAGGAUCACCCAUGUAGAAGGCUGUCCUAUCUAAGUCGGAAACGAC”, for which the “apparent Kd” value is, setting by setting: under setting [3], 84.9 nM; under setting [4], 16.9 nM.

For “UGGAUCAUGGGAGGAUAUGGGAAGAUACAUGAGGAUCACCCAUGUUUAAGAAUGCCGAGAGGCAACUAGAAGGCCCAUGAUCCU”, the “apparent Kd” value is, setting by setting: under setting [1], 1090 nM; under setting [2], 47.9 nM.

With “CAGUACAGAGGAUAUACAUGAGGAUCACCCAUGUGUUUCAGCUAGGAGACUAGCGAGUGUAGAAGGCUGUACUG”, the “apparent Kd” value by setting is: under setting [3], 37.4 nM; under setting [4], 360 nM.

With “CUCAUGUGCGUCGGCAAGUUAACACAGGAUAUCCGAGAAAACAUGAGGAUCACCCAUGUAACUUCGGAGAAGGGUGAUGAGAGA”, the “apparent Kd” value under setting [1] came out at 64.9 nM and the “apparent Kd” value under setting [2] was 23.1 nM.

As for “GAGACGUCAGGAUAUCUGAUGUCUAACUUCGGUUAGACAUCAGAGAAGGGACAUGAGGAUCACCCAUGUCUCAG”, the “apparent Kd” value turned out to be 15.9 nM under setting [3] and 13.9 nM under setting [4].

As to “UCGAUGCGAGGAUAUACUAAGGCAACUACUGCAGCUCAAAAACAUGAGGAUCACCCAUGUAGAAGGCGCAUAUA”, the “apparent Kd” value was 16 nM under setting [3] and 15.4 nM under setting [4].

On to “UCCGUGGCAUCUCGCGCAUGUCCACAUGAGGAUCACCCAUGUCAGGAUAUACGGAAUGUCGUUCCGUAGAAGGGACAAGGGCUG”, for which the “apparent Kd” value is, setting by setting: under setting [3], 178 nM; under setting [4], 69.7 nM.

Consider “AAGGGACAUGAGGAUCACCCAUGUGAGGAUAUAUAAAUGUACCCGAUGGGAGUACACAAUAGAAGGCGCGGCUA”, for which the “apparent Kd” value is, setting by setting: under setting [3], 40.7 nM; under setting [4], 32.8 nM.

“GUUUUUUUUCAUGUACAUGAGGAACAUGAGGAUCACCCAUGUAGAAGGAAUUUUUUUAAGUUUAGUUAGGAUAUACAUAUAUUG”: the “apparent Kd” value turned out to be 54.2 nM under setting [3] and 33.9 nM under setting [4].

“GUGCGGUCAGGAUAUGCAUGGCGGGACUUGCGUCGUGGCGUGGAGAAGGGACAUGAGGAUCACCCAUGUGGAGC”: the “apparent Kd” value reads like this: under setting [3], 51.4 nM; under setting [4], 54.2 nM.

As to “UGUGCUGAAGGAUAUGCGUAAUGGCCGUGAGGCCUAGAUCUACAUGAGGAUCACCCAUGUAGAAGGUCAGUACU”, the “apparent Kd” value is, setting by setting: under setting [3], 17.4 nM; under setting [4], 18.9 nM.

Turning to “UGUCGGAGCAGAGGAUAUUACAUGAGGAUCACCCAUGUAUGAACCAAUAGCUGGAAGCAGCAAUGUAAGAAGGCUGCUCCGACA”, the “apparent Kd” value stood at 12.2 nM under setting [3] and 137 nM under setting [4].

For “AGAGAAUACUCAGGAUAUCUUAAUAGAAAGAAUAGAGAAGGGAGACAUGAGGAUCACCCAUGUGAAGUCUUGAGACUACAUGGU”, the “apparent Kd” value is 291 nM under setting [3] and 442 nM under setting [4].

For “AUAUUAUUGAUCCAUUUUUUCAACAUGAGGAUCACCCAUGUGCAGGAUAUCGUGUGUUUUAUAAACGAGAAGGGCAAAUUCAUU”, the “apparent Kd” value is, setting by setting: under setting [3], 82.6 nM; under setting [4], 218 nM.

For the sequence “CAUGUCCUCGCAGGAUAUGCUGGACUUUGUCCAGCAGAAGGGUGAUAACAUGAGGAUCACCCAUGUGGACAUGAUAUAUUUAAU”, the “apparent Kd” value reads like this: under setting [1], 28.1 nM; under setting [2], 1720 nM.

With “AGAAAACAUGAGGAUCACCCAUGUGAGGAUAUCGAUGUCCAAGGCCGGGUGCGGGACUCGAGAAGGCACUUGGG”, the “apparent Kd” value reads like this: under setting [3], 75.5 nM; under setting [4], 38.7 nM.

As for “AGCUGUGGCCGAGGAUAUCUGAAACUCAAAACCGAAAUAUAAUCGGACAUGAGGAUCACCCAUGUAGAGAAGGCGGUCUCAGCA”, the “apparent Kd” value is, setting by setting: under setting [3], 165 nM; under setting [4], 307 nM.

Take “GAUCGACAUGAGGAUCACCCAUGUCAGGAUAUCGUCACUGGAGCUUCGGCUCCAGUGACGAGAAGGGACAUAAU”: the “apparent Kd” value was found to be 31.9 nM under setting [3] and 44.6 nM under setting [4].

Take “GCAAAGCCUGACAUGAGGAUCACCCAUGUUAGAUUGUUAUGUCAGGAUAUUGUCUAGCAACUAGACAAGAAGGGAUGCUCUGCC”: the “apparent Kd” value by setting is: under setting [1], 377 nM; under setting [2], 194 nM.

In the case of “CUUUUGUGAGGAUAUUCGUAGUAGGGUCAUGGCACUAUUACGGAGAAGGCACAUGAGGAUCACCCAUGUACCUU”, the “apparent Kd” value is, setting by setting: under setting [3], 15.1 nM; under setting [4], 26.4 nM.

“GGGUACAUCGGAGGAUAUCAUGUAAAUACAUGAGGAUCACCCAUGUCUAUGGAGACAUCGGAGAUUGAGAAGGCCGAUGUACCG”: the “apparent Kd” value was 14.4 nM under setting [1] and 150 nM under setting [2].

Consider “GUCGGAAACGACAAAAGUAUGGAUCCAGAAGGCAUGUACAUGAGGAUCACCCAUGUCUAAAGAUAUGAGGAUAUGGAUCCAUAC”, for which the “apparent Kd” value came to 6.71 nM under setting [1] and 5.18 nM under setting [2].

Consider “GUAGCUAUCGGAGGAUAUUCAUACCGAAAACGGACAUGAGGAUCACCCAUGUGGCGAAAGUCUUGGGAGAAGGCCGAUAGCUAC”, for which the “apparent Kd” value under setting [1] was found to be 39.2 nM and the “apparent Kd” value under setting [2] was found to be 7.62 nM.

Consider “GAGUGACAUGAGGAUCACCCAUGUGAGGAUAUCGGACGGACCAAAUUAACAUCCGCCGCGAGAAGGCACAUCGG”, for which the “apparent Kd” value worked out at 78.7 nM under setting [3] and 24.5 nM under setting [4].

For the sequence “CGCAUGCGUAGUAUUAGUUGCUGACAGGAUAUGACAUGAGGAUCACCCAUGUGAAAUAAGAAGAGUCAGAAGGGUCACGAUGCG”, the “apparent Kd” value under setting [3] was 16.8 nM and the “apparent Kd” value under setting [4] worked out at 9.58 nM.

In the case of “GGAUAGGACAGAGGAUAUACAGAUAGGAUCUACUAUCAAACAAUCCUCACAUGAGGAUCACCCAUGUAGAAGGCUGUCCUAUCG”, the “apparent Kd” value by setting is: under setting [3], 103 nM; under setting [4], 688 nM.

“GAAGCACAUGAGGAUCACCCAUGUAAGGAUAUAUUUCUGGUCCGGCCGGACCAGUACCGUAGAAGGUAUGUAAA”: the “apparent Kd” value by setting is: under setting [3], 13.5 nM; under setting [4], 13.9 nM.

On to “CUUCAGUGAGGAUAUACAUAACGGGACGUUAAUAUCGUUAGGUAGAAGGCACAUGAGGAUCACCCAUGUUUAAA”, for which the “apparent Kd” value was found to be 92 nM under setting [3] and 66 nM under setting [4].

Regarding “GUCAUGUAAGGAUAUCUUACAUGUGACUUCGGUCACUGUCAAGAGAAGGUACAUGAGGAUCACCCAUGUUCGAC”, the “apparent Kd” value was 17.2 nM under setting [3] and 21.8 nM under setting [4].

On to “AGCCCUAAUGUCAGGAUAUGCAUCCUUAAUGGACGGCAGAAGGGACAUGAGGAUCACCCAUGUAAAUAGAAAUU”, for which the “apparent Kd” value by setting is: under setting [3], 34.8 nM; under setting [4], 146 nM.

As to “GAAAAACAUGAGGAUCACCCAUGUAAGGAUAUGCUGAAAAAACACUGGAAACAGUGCAGCAGAAGGUACAAAAG”, the “apparent Kd” value is, setting by setting: under setting [3], 65.1 nM; under setting [4], 103 nM.

“AUGGUGACGUAGAAGGGUGACAUGAGGAUCACCCAUGUGCCGAUAUUUUUCGAAAUAUGUCGGCCACAGGAUAUACGUGCCAUC”: the “apparent Kd” value worked out at 68.7 nM under setting [1] and 136 nM under setting [2].

With “AUUAAACAUGAGGAUCACCCAUGUCAACAAAGUCGAGGAUAUGGGCAAAUAAAAUAUGAACCAGAAGGCGAAUAAU”, the “apparent Kd” value is, setting by setting: under setting [1], 213 nM; under setting [2], 38.2 nM.

On to “UAUAUACAUGAGGAUCACCCAUGUAAGGAUAUGCAUUAUUAUUAUUAUUAUUAUUAUUGCAGAAGGUACAAUAU”, for which the “apparent Kd” value by setting is: under setting [3], 40.7 nM; under setting [4], 39.3 nM.

As for “UAGCAGUAGGGAGGAUAUGCGAAAGGAAGGCCCGCAGAAGGCCUUACAUGAGGAUCACCCAUGUAGGAUGCCUGGGUGGUGCCC”, the “apparent Kd” value was found to be 13.8 nM under setting [3] and 20.3 nM under setting [4].

Take “UCUGAGGUCACAGGAUAUCAUACGUCGGCACGUUGAGAAGGGUGACCGAGCUACAUGAGGAUCACCCAUGUGCUGUCGUAACAA”: the “apparent Kd” value by setting is: under setting [1], 85.4 nM; under setting [2], 164 nM.

Consider “GUGGUCAGACAUGAGGAUCACCCAUGUGGAAUAAAUAAGGGUUAGGAUAUGCAAUAUAGGAUAUAGCAGAAGGGAUGGUUGGUG”, for which the “apparent Kd” value by setting is: under setting [1], 128 nM; under setting [2], 173 nM.

In the case of “UAUUAUAUGGAGAAGGACAUGAGGAUCACCCAUGUCGCCGGGCCCGGGAAACCGGGCCCGGCCAUGUAGGAUAUCCGUAUGGUA”, the “apparent Kd” value by setting is: under setting [3], 6 nM; under setting [4], 7.96 nM.

For “UGCGUGGUCACAGGAUAUGCAAGAUAAACUUUAGCAGAAGGGUGAUCAAUCAGCUCAAUACCACAUGAGGAUCACCCAUGUCUA”, the “apparent Kd” value by setting is: under setting [1], 53.4 nM; under setting [2], 258 nM.

With “UUGGACGUCGUAGGAUAUGUAGGAUAUUCCUACAUGAGGAUCACCCAUGUUGACAUGGAAGAACGACAGAAGGACGAUGUCCAU”, the “apparent Kd” value is, setting by setting: under setting [1], 130 nM; under setting [2], 7.46 nM.

Turning to “CAAACGUGAGGAUAUACAUGAGGAUCACCCAUGUGUUCCUCUAAACUGAAGAAGUAAUGUAGAAGGCACGUUUG”, the “apparent Kd” value runs as follows: under setting [3], 43.1 nM; under setting [4], 19.4 nM.

Turning to “AGAAAACAUGAGGAUCACCCAUGUGAGGAUAUCGAUGUCCAAGGAAGGGUGCGGGACUCGAGAAGGCACUUGGA”, the “apparent Kd” value under setting [3] came to 72.4 nM and the “apparent Kd” value under setting [4] was 58.8 nM.

On to “AGCUAGUACGAAGGAUAUACAAACAUGAGGAUCACCCAUGUAUACAUGGUUUGAUGAGACUACAUGUAGAAGGUCGUACUAGCA”, for which the “apparent Kd” value reads like this: under setting [1], 506 nM; under setting [2], 796 nM.

With “GCACAAAGGUGACACCGUGUCGCUCAGGAUAUACGUGACGGCCCUCGCACAUGAGGAUCACCCAUGUAGAAGGGAGUUAAACGG”, the “apparent Kd” value under setting [3] came to 7.66 nM and the “apparent Kd” value under setting [4] amounted to 14.9 nM.

As for “UCGCUGCGAGGAUAUACGUGCGCGCGCGCGCGCGCGCGCGUACAUGAGGAUCACCCAUGUAGAAGGCGCUCUGC”, the “apparent Kd” value by setting is: under setting [3], 39.7 nM; under setting [4], 36.6 nM.

Take “ACGGCAAUCGAAGGAUAUGGUUACAUGAGGAUCACCCAUGUCUAGGGUCUAAUUAGGUAUAAUUACCAGAAGGUCGAAGGCCUA”: the “apparent Kd” value runs as follows: under setting [3], 93.7 nM; under setting [4], 122 nM.
